{"source": "paper PMC11047177", "about": "(ESMO Open, 2024)", "test": "Phase I study NCT03854227: DLTs and adverse events", "type": "in vivo, human", "outline": "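Open-label, multicentre first-in-human trial in adults (ECOG 0–1) with advanced or metastatic tumours. Oral test compound, q.d. or b.i.d., on an empty stomach in continuous 28-day cycles. Part 1 started at 0.5 mg q.d., with escalation guided by a two-parameter Bayesian logistic regression model on cycle 1 DLTs. Part 2 ran at 6 mg q.d. AEs were graded by CTCAE 5.0 and summarised descriptively by dose level.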", "key": {"[1]": {"conditions": "Part 2 N = 26, 6 mg q.d., any grade"}, "[2]": {"conditions": "Part 2 N = 26, 6 mg q.d., grade ≥3"}, "[3]": {"conditions": "overall (part 1 + part 2), N=54"}}, "data": [{"smiles": "Cc1ncnc2c1ccn2[C@@H]1C[C@H](Oc2cc(C(F)F)c(F)c3c2CNCC3)[C@@H](O)[C@H]1O", "note": "[PF-06939999]", "values": [{"measurement": "TRAE Anemia", "setting": "Part 1 N = 28, any grade", "value": "12 (43) n (%)"}, {"measurement": "TRAE Any", "setting": "Part 1 N = 28, any grade", "value": "24 (86) n (%)"}, {"measurement": "TRAE Decreased appetite", "setting": "Part 1 N = 28, any grade", "value": "6 (21) n (%)"}, {"measurement": "TRAE Dysgeusia", "setting": "Part 1 N = 28, any grade", "value": "9 (32) n (%)"}, {"measurement": "TRAE Dyspepsia", "setting": "Part 1 N = 28, any grade", "value": "2 (7) n (%)"}, {"measurement": "TRAE Fatigue", "setting": "Part 1 N = 28, any grade", "value": "9 (32) n (%)"}, {"measurement": "TRAE Hypomagnesemia", "setting": "Part 1 N = 28, any grade", "value": "4 (14) n (%)"}, {"measurement": "TRAE Leukopenia", "setting": "Part 1 N = 28, any grade", "value": "3 (11) n (%)"}, {"measurement": "TRAE Nausea", "setting": "Part 1 N = 28, any grade", "value": "8 (29) n (%)"}, {"measurement": "TRAE Neutropenia", "setting": "Part 1 N = 28, any grade", "value": "3 (11) n (%)"}, {"measurement": "TRAE Thrombocytopenia (including platelet count decreased)", "setting": "Part 1 N = 28, any grade", "value": "9 (32) n (%)"}, {"measurement": "TRAE Vomiting", "setting": "Part 1 N = 28, any grade", "value": "1 (4) n (%)"}, {"measurement": "TRAE Weight decreased", "setting": "Part 1 N = 28, any grade", "value": "0 n (%)"}, {"measurement": "TRAE Anemia", "setting": "Part 1 N = 28, grade ≥3", "value": "8 (29) n (%)"}, {"measurement": "TRAE Any", "setting": "Part 1 N = 28, grade ≥3", "value": "12 (43) n (%)"}, {"measurement": "TRAE Decreased appetite", "setting": "Part 1 N = 28, grade ≥3", "value": "0 n (%)"}, {"measurement": "TRAE Dysgeusia", "setting": "Part 1 N = 28, grade ≥3", "value": "0 n (%)"}, {"measurement": "TRAE Dyspepsia", "setting": "Part 1 N = 28, grade ≥3", "value": "0 n (%)"}, {"measurement": "TRAE Fatigue", "setting": "Part 1 N = 28, grade ≥3", "value": "2 (7) n (%)"}, {"measurement": "TRAE Hypomagnesemia", "setting": "Part 1 N = 28, grade ≥3", "value": "0 n (%)"}, {"measurement": "TRAE Leukopenia", "setting": "Part 1 N = 28, grade ≥3", "value": "0 n (%)"}, {"measurement": "TRAE Nausea", "setting": "Part 1 N = 28, grade ≥3", "value": "0 n (%)"}, {"measurement": "TRAE Neutropenia", "setting": "Part 1 N = 28, grade ≥3", "value": "1 (4) n (%)"}, {"measurement": "TRAE Thrombocytopenia (including platelet count decreased)", "setting": "Part 1 N = 28, grade ≥3", "value": "6 (21) n (%)"}, {"measurement": "TRAE Vomiting", "setting": "Part 1 N = 28, grade ≥3", "value": "0 n (%)"}, {"measurement": "TRAE Weight decreased", "setting": "Part 1 N = 28, grade ≥3", "value": "0 n (%)"}, {"measurement": "TRAE Anemia", "setting": "[1]", "value": "11 (42) n (%)"}, {"measurement": "TRAE Any", "setting": "[1]", "value": "21 (81) n (%)"}, {"measurement": "TRAE Decreased appetite", "setting": "[1]", "value": "7 (27) n (%)"}, {"measurement": "TRAE Dysgeusia", "setting": "[1]", "value": "3 (12) n (%)"}, {"measurement": "TRAE Dyspepsia", "setting": "[1]", "value": "4 (15) n (%)"}, {"measurement": "TRAE Fatigue", "setting": "[1]", "value": "6 (23) n (%)"}, {"measurement": "TRAE Hypomagnesemia", "setting": "[1]", "value": "1 (4) n (%)"}, {"measurement": "TRAE Leukopenia", "setting": "[1]", "value": "2 (8) n (%)"}, {"measurement": "TRAE Nausea", "setting": "[1]", "value": "9 (35) n (%)"}, {"measurement": "TRAE Neutropenia", "setting": "[1]", "value": "1 (4) n (%)"}, {"measurement": "TRAE Thrombocytopenia (including platelet count decreased)", "setting": "[1]", "value": "13 (50) n (%)"}, {"measurement": "TRAE Vomiting", "setting": "[1]", "value": "3 (12) n (%)"}, {"measurement": "TRAE Weight decreased", "setting": "[1]", "value": "3 (12) n (%)"}, {"measurement": "TRAE Anemia", "setting": "[2]", "value": "7 (27) n (%)"}, {"measurement": "TRAE Any", "setting": "[2]", "value": "11 (42) n (%)"}, {"measurement": "TRAE Decreased appetite", "setting": "[2]", "value": "0 n (%)"}, {"measurement": "TRAE Dysgeusia", "setting": "[2]", "value": "0 n (%)"}, {"measurement": "TRAE Dyspepsia", "setting": "[2]", "value": "0 n (%)"}, {"measurement": "TRAE Fatigue", "setting": "[2]", "value": "1 (4) n (%)"}, {"measurement": "TRAE Hypomagnesemia", "setting": "[2]", "value": "0 n (%)"}, {"measurement": "TRAE Leukopenia", "setting": "[2]", "value": "1 (4) n (%)"}, {"measurement": "TRAE Nausea", "setting": "[2]", "value": "0 n (%)"}, {"measurement": "TRAE Neutropenia", "setting": "[2]", "value": "1 (4) n (%)"}, {"measurement": "TRAE Thrombocytopenia (including platelet count decreased)", "setting": "[2]", "value": "6 (23) n (%)"}, {"measurement": "TRAE Vomiting", "setting": "[2]", "value": "0 n (%)"}, {"measurement": "TRAE Weight decreased", "setting": "[2]", "value": "0 n (%)"}, {"measurement": "TRAE Anemia", "setting": "Total N = 54, any grade", "value": "23 (43) n (%)"}, {"measurement": "TRAE Any", "setting": "Total N = 54, any grade", "value": "45 (83) n (%)"}, {"measurement": "TRAE Decreased appetite", "setting": "Total N = 54, any grade", "value": "13 (24) n (%)"}, {"measurement": "TRAE Dysgeusia", "setting": "Total N = 54, any grade", "value": "12 (22) n (%)"}, {"measurement": "TRAE Dyspepsia", "setting": "Total N = 54, any grade", "value": "6 (11) n (%)"}, {"measurement": "TRAE Fatigue", "setting": "Total N = 54, any grade", "value": "15 (28) n (%)"}, {"measurement": "TRAE Hypomagnesemia", "setting": "Total N = 54, any grade", "value": "5 (9) n (%)"}, {"measurement": "TRAE Leukopenia", "setting": "Total N = 54, any grade", "value": "5 (9) n (%)"}, {"measurement": "TRAE Nausea", "setting": "Total N = 54, any grade", "value": "17 (32) n (%)"}, {"measurement": "TRAE Neutropenia", "setting": "Total N = 54, any grade", "value": "4 (7) n (%)"}, {"measurement": "TRAE Thrombocytopenia (including platelet count decreased)", "setting": "Total N = 54, any grade", "value": "22 (41) n (%)"}, {"measurement": "TRAE Vomiting", "setting": "Total N = 54, any grade", "value": "4 (7) n (%)"}, {"measurement": "TRAE Weight decreased", "setting": "Total N = 54, any grade", "value": "3 (6) n (%)"}, {"measurement": "TRAE Anemia", "setting": "Total N = 54, grade ≥3", "value": "15 (28) n (%)"}, {"measurement": "TRAE Any", "setting": "Total N = 54, grade ≥3", "value": "23 (43) n (%)"}, {"measurement": "TRAE Decreased appetite", "setting": "Total N = 54, grade ≥3", "value": "0 n (%)"}, {"measurement": "TRAE Dysgeusia", "setting": "Total N = 54, grade ≥3", "value": "0 n (%)"}, {"measurement": "TRAE Dyspepsia", "setting": "Total N = 54, grade ≥3", "value": "0 n (%)"}, {"measurement": "TRAE Fatigue", "setting": "Total N = 54, grade ≥3", "value": "3 (6) n (%)"}, {"measurement": "TRAE Hypomagnesemia", "setting": "Total N = 54, grade ≥3", "value": "0 n (%)"}, {"measurement": "TRAE Leukopenia", "setting": "Total N = 54, grade ≥3", "value": "1 (2) n (%)"}, {"measurement": "TRAE Nausea", "setting": "Total N = 54, grade ≥3", "value": "0 n (%)"}, {"measurement": "TRAE Neutropenia", "setting": "Total N = 54, grade ≥3", "value": "2 (4) n (%)"}, {"measurement": "TRAE Thrombocytopenia (including platelet count decreased)", "setting": "Total N = 54, grade ≥3", "value": "12 (22) n (%)"}, {"measurement": "TRAE Vomiting", "setting": "Total N = 54, grade ≥3", "value": "0 n (%)"}, {"measurement": "TRAE Weight decreased", "setting": "Total N = 54, grade ≥3", "value": "0 n (%)"}, {"measurement": "Patients who discontinued treatment due to AEs", "setting": "all 54 patients, 6 patients", "value": 11, "unit": "%"}, {"measurement": "Recommended part 2 dose (RP2D)", "setting": "oral, selected from safety and PK/PD modeling", "value": 6, "unit": "mg q.d."}, {"measurement": "Grade ≥3 TRAE Anemia", "setting": "[3]", "value": 28, "unit": "%"}, {"measurement": "Grade ≥3 TRAE Fatigue", "setting": "[3]", "value": 6, "unit": "%"}, {"measurement": "Grade ≥3 TRAE Neutropenia", "setting": "[3]", "value": 4, "unit": "%"}]}]}
